Source: PubChem BioAssay (several laboratories)
KCNK9 inh = blocks the human KCNK9 two-pore domain potassium channel; HEK293 KCNK9, FluxOR thallium flux fluorescence; hits give low values; B-score at 10 µM; actives 1.2% (n = 310,000); AID 488922;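 active = ratio B-score over 3 SD below the library mean, with starting fluorescence within 5 SD of its mean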;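 also: negative B-score means less thallium flux so channel inhibition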
hERG protect = shields human hERG channel from block by proarrhythmic agents; Q12809; CHO-hERG, FluxOR thallium flux, dofetilide IC70 present; activation (rescue from dofetilide block), less the hit threshold, % at 10 µM; actives 0.51% (n = 310,000); AID 1511;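 active = activation above the mean of controls blocked by dofetilide plus 5 SD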;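 also: thallium influx through hERG after potassium depolarization seen as dye fluorescence rise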
PHOSPHO1 inh = inhibitors of human PHOSPHO1 phosphatase; recombinant PHOSPHO1, absorbance phosphatase assay; actives 1.1% (n = 290,000); Q8TCT1; inhibition, % at 13.3 µM; AID 1565; in the data active = inhibition above about 60%
KCNQ1 block = human KCNQ1 channel inhibition | P51787 | CHO-K1 KCNQ1, FluxOR thallium flux fluorescence; hits give high values | B-score at 10 µM | actives 1.3% (n = 310,000);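 active = compounds whose thallium flux B-score, printed positive for inhibition, exceeds three library SD while starting fluorescence stays within three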;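 also: channel opened by potassium depolarization with thallium stimulus after 20 min compound exposure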
KCNQ1 pot = potentiators or activators of human KCNQ1 potassium channel; CHO-K1 KCNQ1, thallium flux FluxOR fluorescence; hits give high values; B-score at 10 µM; actives 0.35% (n = 310,000); P51787;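 active = fluorescence ratio B-score, a plate-corrected score, at least three library SD, with initial intensity B-score within 5 SD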
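Assay system: CHO-K1 cells stably expressing KCNQ1; Medium: assay buffer with matched DMSO; Also added: K+/Tl+ depolarizing stimulus; Dosing: single dose; Timing: dye 90 min, compound 20 min, room temperature; Measured by: kinetic FluxOR thallium fluorescence, 10-s 1-Hz baseline, 110-s post-stimulus read; Read-out: peak-minus-minimum fluorescence over initial fluorescence, negative-control normalized, B-scored.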
KCNK3 inh = human KCNK3 channel inhibition, primary screen; actives 0.84% (n = 340,000); B-score at 10 µM; O14649; AID 602410; CHO-KCNK3 thallium flux, FluxOR fluorescence; hits give low values;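 active = B-score under library mean minus 4 SD, starting fluorescence ratio at most library mean plus 5 SD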;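 also: more negative B-score means stronger inhibition of thallium flux through KCNK3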
* hit, by the source's call; i = inactive; . = no result shown. Shown are actives, neighbours in structure and some others; about 4% of the full set was active somewhere.

SMILES | KCNK9 inh | hERG protect | PHOSPHO1 inh | KCNQ1 block | KCNQ1 pot | KCNK3 inh
CC(=O)N1CCN(c2ccc(NC(=O)COc3ccc(Cl)cc3Cl)cc2)CC1 | i | -13 | 12 | i | i | i
COC(=O)CSc1ncc(C#N)c(N)n1 | i | -2 | -6 | i | i | i
Cc1ccc(S(=O)(=O)N(C)CC(=O)N(CC(C)C)C2CCS(=O)(=O)C2)cc1 (centres undefined) | i | -7 | . | i | i | i
CC1(C)CC(=O)C2=C(C1)NC(SCC(=O)Nc1ccccc1)=C(C#N)C2c1ccco1 (centres undefined) | i | -6 | 2 | i | i | i
O=C(Cn1c(=O)oc2cc(S(=O)(=O)N3CCc4ccccc43)ccc21)NC1CCCC1 | -8.8* | 1 | 6 | i | i | i
CC1(C)Cc2c(ccc3ccccc23)C(=O)N1 | i | -15 | 33 | i | i | i
COc1cccc(N2CCN(c3ncnc4c3cnn4-c3ccc(C)cc3C)CC2)c1 | i | -13 | 6 | i | i | i
N#C/C(=C/c1ccccc1)C(=O)OCC(=O)Nc1ccccc1[N+](=O)[O-] | . | . | . | . | . | i
O=C(Nc1ccc2c(c1)OCO2)C1CCCN1C(=O)Nc1ccccc1F (centres undefined) | i | 5.6* | 7 | i | i | i
O=C(O)c1ccc(-c2ccccc2)[nH]c1=O | i | -9 | -1 | i | i | i
COCCCn1c(=S)[nH]c2sc3c(c2c1=O)CCCC3 | i | 17* | 22 | i | 34* | i
C=CCNc1nc2c3ccccc3n(C(C)=O)c2s1 | i | -11 | 70* | i | i | i
CCN(CCNC(=O)CN(C)S(=O)(=O)c1cccc2nsnc12)c1ccccc1 | i | -10 | 64* | i | i | i
CCCOc1ccccc1OCC(=O)Nc1ccc(S(=O)(=O)N2CCCCC2)cc1 | i | -4 | . | i | i | i
Cc1ccc(NC(=S)N(CCN(C)C)C(C)c2ccco2)cc1C (centres undefined) | i | -6 | -15 | i | i | i
Cn1c(CC(=O)Nc2ccccc2F)nnc1SCC(=O)Nc1ccccc1Br | i | -10 | 32 | i | i | i
O=C(c1cccs1)c1ccc(-c2cccs2)s1 | -6.8* | -6 | 25 | i | i | i
Cc1ccc(NC(=O)CN2C(=O)S/C(=C/c3ccc(-c4cc(C(=O)O)ccc4C)o3)C2=O)cc1C | i | -2 | 49 | i | i | i
CCOC(=O)c1cc2c(=O)n3ccccc3nc2n(Cc2ccco2)c1=NC(=O)c1cccc(OC)c1 | i | -21 | -15 | 7* | i | i
O=C(CCN1CCCCC1)c1ccc2c(c1)OCCO2 | i | 1 | 11 | i | i | i
COc1cccc(CN2CCNC(=O)C2CC(=O)N(C)C2CCOCC2)c1OC (centres undefined) | i | -7 | 66* | i | i | i
Cc1cc(/C=C2\SC(=S)N(C)C2=O)c(C)n1-c1cccc(O)c1 | -6.8* | -10 | -12 | i | i | i
CCN1C(=O)[C@H]2[C@@H](c3ccc(-c4ccc(OC)cc4)c(OC)c3)N[C@@](CC(C)C)(C(=O)OC)[C@H]2C1=O | . | . | . | . | . | i
Cc1ccsc1/C=C/C1=Cc2c(sc(NC(=O)CSc3n[nH]c(N)n3)c2C#N)C(C)(C)C1 | i | -17 | 80* | 8* | i | i
Cc1c(Nc2nc3ccccc3nc2NS(=O)(=O)c2ccccc2)c(=O)n(-c2ccccc2)n1C | i | -13 | 15 | i | i | i
SMILES | KCNK9 inh | hERG protect | PHOSPHO1 inh | KCNQ1 block | KCNQ1 pot | KCNK3 inh
COC(=O)N1C(=O)[C@](c2ccsc2)(C(C)C)N1C(=O)OC | i | -2 | 67* | i | i | i
Cc1c(NC(=O)Nc2cccc(Cl)c2Cl)c(=O)n(-c2ccccc2)n1C | i | -3 | 43 | i | i | i
C=CCn1c(-c2cc(Cl)ccc2OC)n[nH]c1=S | i | -10 | 92* | i | i | i
CCCOc1ccc(C(=O)NC(=S)NNC(=O)c2c(-c3ccccc3)noc2C)cc1 | i | -12 | -96 | i | 15* | i
COC(=O)c1cc(S(=O)(=O)NC2CCC(C)CC2)cn1C (centres undefined) | i | -3 | 64* | i | i | i
COc1ccc(-c2nnc(SC3CCOC3=O)n2C2CCCCC2)cc1OC (centres undefined) | i | -10 | 75* | i | i | i
CC(C)(C)NC(=O)CSc1nnc(-c2c[nH]c3ccccc23)o1 | i | -7 | 14 | i | i | i
CCOC(=O)c1c(C)oc2ccc(O)c(CN(C)C)c12 | i | -5 | 13 | i | i | i
CC1=NNC(=O)C1CCC(=O)N/N=C/C=C/c1ccccc1 (centres undefined) | i | -11 | 5 | i | i | i
COc1ccc(NC(=O)CSc2n[nH]c(CNc3cccc(C)c3)n2)cc1 | i | -8 | 19 | i | i | i
O=[N+]([O-])c1c(C(Cl)Cl)nn(-c2ccccc2)c1N1CCCC1 | i | -14 | 6 | i | i | i
Cc1ccc(C2CC(c3cccs3)=NN2C(=O)CCl)cc1 (centres undefined) | i | -2 | 11 | i | i | i
CSC1=NC(C(Cl)(Cl)Cl)N=C(c2ccccc2)N1 (centres undefined) | i | 8.6* | 20 | i | i | i
CC(C)(C)c1cn(-c2ccccc2)c(=S)[nH]1 | i | -11 | 76* | i | i | i
CCn1c(=S)[nH]c2ccccc21 | i | -4 | 71* | i | i | i
COc1ccc(OC)c(S(=O)(=O)N2CCC(C(=O)Nc3cccc(C)c3)CC2)c1 | -7.9* | -17 | 6 | 6* | i | i
CC(=O)Nc1ccc(C(=O)NC(C)c2ccc(-n3ccnc3)cc2)cc1 (centres undefined) | i | -8 | 68* | i | i | i
CC1Cc2ccccc2N1C(=S)NC(=O)C1(C)CC1(Cl)Cl (centres undefined) | i | 28* | 0 | i | 37* | i
CCOC(=O)CCC(NC(=O)CCCC(=O)NC(CCC(=O)OCC)C(=O)OCC)C(=O)OCC (centres undefined) | i | -6 | -4 | i | i | i
COc1ccccc1CCC(=O)Nc1cccc(S(=O)(=O)N2CCCCCC2)c1 | i | -13 | . | 6* | i | i
O=C(NCc1ccccc1)C(c1ccncc1)N(C(=O)c1csnn1)C1CC1 (centres undefined) | i | -11 | 62* | i | i | i
